# Data as given in ChEMBL document CHEMBL3352597, “Heck products of parthenolide and melampomagnolide-B as anticancer modulators that modify cell cycle progression” (Eur J Med Chem, 2014).
# What was measured:
# Type in all cases: functional
# [1] = Anticancer activity against human HCT116 cells
# Method in brief: (§1)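 NCI 60 human cancer cell line panel, multiple-dose testing at five concentrations (10^-4, 10^-5, 10^-6, 10^-7 and 10^-8 M). Dose-response curves plot cytotoxic effect against log10 of drug concentration for each cell line. GI50 is the molar concentration giving 50% growth inhibition; LC50 is the concentration killing 50% of cells.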
# NCI-H522 = experiment: Anticancer activity against human NCI-H522 cells; method in brief: as §1
# [2] = Anticancer activity against human OVCAR8 cells; method in brief: as §1
# TK-10 = experiment: Anticancer activity against human TK10 cells
# Method in brief: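 NCI 60 human tumour cell line screen. A single-concentration pre-screen was run at 10^-5 M. Compounds selected from it were then tested at five concentrations, 10^-4 to 10^-8 M. Dose-response curves plotted cytotoxic effect against log10 of the drug concentration for each cell line. GI50 is the molar concentration giving 50% growth inhibition, and LC50 the concentration killing 50% of cells.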
# [3] = Anticancer activity against human SF539 cells; method in brief: as §1
# [4] = Anticancer activity against human HCT15 cells; method in brief: as §1
# [5] = read-out: LC50 (the source's name)
compound,measurement,setting,value
C/C1=C\CC[C@@]2(C)O[C@@H]2[C@H]2OC(=O)/C(=C/c3ccsc3)[C@@H]2CC1,GI50,[1]; HCT-116,28.3 µM
same,CC50,"[1]; HCT-116, read-out: LC50 (the source's name)",> 100 µM
same,GI50,NCI-H522,5.44 µM
same,CC50,NCI-H522; [5],59.7 µM
same,GI50,[2]; OVCAR-8,26.9 µM
same,CC50,"[2]; OVCAR-8, read-out: LC50 (the source's name)",> 100 µM
same,GI50,TK-10,34.7 µM
same,CC50,TK-10; [5],> 100 µM
same,GI50,[3]; SF-539,16.1 µM
same,CC50,"[3]; SF-539, read-out: LC50 (the source's name)",62.2 µM
same,GI50,[4]; HCT-15,22.6 µM
same,CC50,"[4]; HCT-15, read-out: LC50 (the source's name)",> 100 µM
